According to ChEMBL document CHEMBL3407457, “Microwave-assisted synthesis of certain pyrrolylpyridines, some derived ring systems and their evaluation as anticancer and antioxidant agents” (Eur J Med Chem, 2015):
The source made the active and inactive calls. The rule behind the calls is not given here.

Columns and labels:
EKVX = experiment: (§1) Growth inhibition of human EKVX cells at 10 uM after 48 hrs by sulforhodamine B assay; format: functional
Method in brief: (§2)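 NCI-60 primary screen: cells given a single 10 µM dose under 48 h continuous exposure. Growth/viability estimated by sulforhodamine B protein assay. Reported as percent growth of treated cells (mean graph), expressed as percent growth inhibition.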

[1] = Growth inhibition of human HOP92 cells at 10 uM after 48 hrs by sulforhodamine B assay; format: functional; conditions: HOP-92, 48 h, read-out: GI; method in brief: as §2
SNB-75 = experiment: Growth inhibition of human SNB75 cells at 10 uM after 48 hrs by sulforhodamine B assay; format: functional; conditions: for inhibition of growth at 10 µM: SNB-75, 48 h, read-out: GI; method in brief: as §2
Hs-578T = experiment: (§3) Growth inhibition of human Hs 578T cells at 10 uM after 48 hrs by sulforhodamine B assay; format: functional; method in brief: as §2
LOX IMVI = experiment: (§4) Growth inhibition of human LOXIMVI cells at 10 uM after 48 hrs by sulforhodamine B assay; format: functional; method in brief: as §2
[2] = Growth inhibition of human RPMI8226 cells at 10 uM after 48 hrs by sulforhodamine B assay; format: functional; conditions: RPMI-8226, 48 h, read-out: GI; method in brief: as §2
SK-MEL-5 = experiment: Growth inhibition of human SK-MEL-5 cells at 10 uM after 48 hrs by sulforhodamine B assay; format: functional; conditions: for inhibition of growth at 10 µM: SK-MEL-5, 48 h, read-out: GI; method in brief: as §2
K562 = experiment: Growth inhibition of human K562 cells at 10 uM after 48 hrs by sulforhodamine B assay; format: functional; conditions: for inhibition of growth at 10 µM: K562, 48 h, read-out: GI; method in brief: as §2
PC-3 = experiment: (§5) Growth inhibition of human PC3 cells at 10 uM after 48 hrs by sulforhodamine B assay; format: functional; method in brief: as §2
[3] = Growth inhibition of human UACC62 cells at 10 uM after 48 hrs by sulforhodamine B assay; format: functional; conditions: UACC-62, 48 h, read-out: GI; method in brief: as §2
T47D = experiment: Growth inhibition of human T47D cells at 10 uM after 48 hrs by sulforhodamine B assay; format: functional; conditions: read-out: GI; method in brief: as §2
CCRF-CEM = experiment: Growth inhibition of human CCRF-CEM cells at 10 uM after 48 hrs by sulforhodamine B assay; format: functional; conditions: read-out: GI; method in brief: as §2
UO-31 = experiment: (§6) Growth inhibition of human UO31 cells at 10 uM after 48 hrs by sulforhodamine B assay; format: functional; method in brief: as §2
HL-60(TB) = experiment: Growth inhibition of human HL-60(TB) cells at 10 uM after 48 hrs by sulforhodamine B assay; format: functional; conditions: HL-60, 48 h, read-out: GI
Method in brief: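 NCI-60 one-dose primary screen, HL-60(TB) within the leukemia subpanel. Single 10 µM concentration, 48 h continuous exposure. Growth estimated by sulforhodamine B protein assay. Percent growth of treated cells expressed as percentage growth inhibition (GI%).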

HCT-116 = experiment: (§7) Growth inhibition of human HCT116 cells at 10 uM after 48 hrs by sulforhodamine B assay; format: functional; method in brief: as §2
NCI-H522 = experiment: Growth inhibition of human NCI-H522 cells at 10 uM after 48 hrs by sulforhodamine B assay; format: functional; conditions: for inhibition of growth at 10 µM: NCI-H522, 48 h, read-out: GI; method in brief: as §2
IGROV-1 = experiment: Growth inhibition of human IGROV1 cells at 10 uM after 48 hrs by sulforhodamine B assay; format: functional; conditions: IGROV-1, 48 h, read-out: GI; method in brief: as §2
[4] = Growth inhibition of human HCT15 cells at 10 uM after 48 hrs by sulforhodamine B assay; format: functional; conditions: HCT-15, 48 h, read-out: GI; method in brief: as §2
[5] = (§8) Growth inhibition of human OVCAR4 cells at 10 uM after 48 hrs by sulforhodamine B assay; format: functional; conditions: OVCAR-4, 48 h, read-out: GI; method in brief: as §2
CAKI-1 = experiment: Growth inhibition of human CAKI-1 cells at 10 uM after 48 hrs by sulforhodamine B assay; format: functional; method in brief: as §2
ACHN = experiment: Growth inhibition of human ACHN cells at 10 uM after 48 hrs by sulforhodamine B assay; format: functional; method in brief: as §2
MDA-MB-468 = experiment: Growth inhibition of human MDA-MB-468 cells at 10 uM after 48 hrs by sulforhodamine B assay; format: functional; method in brief: as §2
[6] = Growth inhibition of human MOLT4 cells at 10 uM after 48 hrs by sulforhodamine B assay; format: functional; conditions: MOLT-4, 48 h, read-out: GI; method in brief: as §2
A498 = experiment: Growth inhibition of human A498 cells at 10 uM after 48 hrs by sulforhodamine B assay; format: functional; conditions: A498, 48 h, read-out: GI; method in brief: as §2
U-251 = experiment: Growth inhibition of human U251 cells at 10 uM after 48 hrs by sulforhodamine B assay; format: functional; method in brief: as §2
[7] = as §1; format: functional; conditions: read-out: GI; method in brief: as §2
[8] = as §3; format: functional; conditions: read-out: GI; method in brief: as §2
[9] = as §5; format: functional; conditions: PC-3, 48 h, read-out: GI; method in brief: as §2
[10] = as §6; format: functional; conditions: UO-31, 48 h, read-out: GI; method in brief: as §2
[11] = as §7; format: functional; conditions: HCT-116, 48 h, read-out: GI; method in brief: as §2
OVCAR-4 = experiment: as §8; format: functional; method in brief: as §2
[12] = as §4; format: functional; conditions: LOX IMVI, read-out: GI; method in brief: as §2
[13] = Antioxidant activity assessed as DPPH radical scavenging activity at 10^-4 M incubated for 30 mins by spectrophotometry; format: physicochemical; conditions: 0.5 h, 100 µM
Method in brief: (§9)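 Compound at 10^-3 or 10^-4 M mixed with methanolic DPPH (0.1 mL of 1 mM stock; 3 mL total volume), shaken, kept in the dark 30 min at room temperature. Absorbance read at 517 nm. Scavenging (%) = (A_control − A_sample)/A_control × 100, where the control is DPPH in methanol alone. BHT served as reference antioxidant. Triplicate, mean ± SD of three independent experiments.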

[14] = Antioxidant activity assessed as DPPH radical scavenging activity at 10^-3 M incubated for 30 mins by spectrophotometry; format: physicochemical; conditions: 0.5 h, 1000 µM; method in brief: as §9

For CC1CCCc2c1nc1ncn3ncnc3c1c2-c1cccn1C (configuration not stated), the “growth inhibition (GI)” value (EKVX) was “inactive”, the inhibition of growth at 10 µM [1] was 10.1% and the “growth inhibition (GI)” value (SNB-75) was “inactive”. For the same compound, the “growth inhibition (GI)” value (Hs-578T) was “inactive”, the “growth inhibition (GI)” value (LOX IMVI) was “inactive” and the inhibition of growth at 10 µM [2] was 12.2%. The “growth inhibition (GI)” value (SK-MEL-5) was “inactive”, the “growth inhibition (GI)” value (K562) was “inactive” and the “growth inhibition (GI)” value (PC-3) was “inactive”. It also gave an inhibition of growth at 10 µM [3] of 8.3%, an inhibition of growth at 10 µM (T47D) of 11.8% and an inhibition of growth at 10 µM (CCRF-CEM) of 10.3%. The “growth inhibition (GI)” value (UO-31) was “inactive”, the inhibition of growth at 10 µM (HL-60(TB)) was 8.5% and the “growth inhibition (GI)” value (HCT-116) was “inactive”. The “growth inhibition (GI)” value (NCI-H522) was “inactive”, the inhibition of growth at 10 µM (IGROV-1) was 7.9% and the inhibition of growth at 10 µM [4] was 6.3%. The inhibition of growth at 10 µM [5] was 6.1%, the “growth inhibition (GI)” value (CAKI-1) was “inactive” and the “growth inhibition (GI)” value (ACHN) was “inactive”. The “growth inhibition (GI)” value (MDA-MB-468) was “inactive”, the inhibition of growth at 10 µM [6] was 20.4% and the inhibition of growth at 10 µM (A498) was 5.7%. The “growth inhibition (GI)” value (U-251) was “inactive”.

Work on CC1CCCc2c1nc1ncn(N)c(=N)c1c2-c1cccn1C (configuration not stated) yielded an inhibition of growth at 10 µM [7] of 16.2%, an inhibition of growth at 10 µM [1] of 11.3% and an inhibition of growth at 10 µM (SNB-75) of 10.7%. The inhibition of growth at 10 µM [8] was 10.7%, the “growth inhibition (GI)” value (LOX IMVI) was “inactive” and the inhibition of growth at 10 µM [2] was 38.6%. The inhibition of growth at 10 µM (SK-MEL-5) was 10.5%, the inhibition of growth at 10 µM (K562) was 18.3% and the inhibition of growth at 10 µM [9] was 20.4%. The inhibition of growth at 10 µM [3] was 16.9%, the inhibition of growth at 10 µM (T47D) was 17.5% and the inhibition of growth at 10 µM (CCRF-CEM) was 30.1%. The inhibition of growth at 10 µM [10] was 7.3%, the inhibition of growth at 10 µM (HL-60(TB)) was 11.6% and the inhibition of growth at 10 µM [11] was 11.7%. It also gave an inhibition of growth at 10 µM (NCI-H522) of 10.4%, an inhibition of growth at 10 µM (IGROV-1) of 12.4% and an inhibition of growth at 10 µM [4] of 13.4%. For the same compound, the “growth inhibition (GI)” value (OVCAR-4) was “inactive”, the “growth inhibition (GI)” value (CAKI-1) was “inactive” and the “growth inhibition (GI)” value (ACHN) was “inactive”. For the same compound, the “growth inhibition (GI)” value (MDA-MB-468) was “inactive”, the inhibition of growth at 10 µM [6] was 29.2% and the inhibition of growth at 10 µM (A498) was 14.6%. The “growth inhibition (GI)” value (U-251) was “inactive”.

Compound CCSc1nc(N)c2c(-c3cccn3C)c3c(nc2n1)C(C)CCC3 (configuration not stated) has an inhibition of growth at 10 µM [7] of 34.1%, an inhibition of growth at 10 µM [1] of 28.7% and an inhibition of growth at 10 µM (SNB-75) of 21.4%. For the same compound, the inhibition of growth at 10 µM [8] was 15.2%, the inhibition of growth at 10 µM [12] was 12.9% and the “inhibition (INH)” value [13] was 16%. For the same compound, the inhibition of growth at 10 µM [2] was 68.5%, the inhibition of growth at 10 µM (SK-MEL-5) was 13.1% and the inhibition of growth at 10 µM (K562) was 37.4%. The inhibition of growth at 10 µM [9] was 57.1%, the inhibition of growth at 10 µM [3] was 24.1% and the inhibition of growth at 10 µM (T47D) was 54.2%. The inhibition of growth at 10 µM (CCRF-CEM) was 21.6%, the inhibition of growth at 10 µM [10] was 45.8% and the inhibition of growth at 10 µM (HL-60(TB)) was 25.8%. The inhibition of growth at 10 µM [11] was 35.3%, the inhibition of growth at 10 µM (NCI-H522) was 33.8% and the inhibition of growth at 10 µM (IGROV-1) was 35.3%. It also gave an inhibition of growth at 10 µM [4] of 10.8%, an inhibition of growth at 10 µM [5] of 23.4% and an inhibition of growth at 10 µM (CAKI-1; CAKI-1, 48 h, read-out: GI) of 21.7%. For the same compound, the inhibition of growth at 10 µM (ACHN; read-out: GI) was 11.9%, the inhibition of growth at 10 µM (MDA-MB-468; MDA-MB-468, 48 h, read-out: GI) was 15.4% and the inhibition of growth at 10 µM [6] was 42.3%. The inhibition of growth at 10 µM (A498) was 26.5%, the “inhibition (INH)” value [14] was 28% and the inhibition of growth at 10 µM (U-251; U-251, 48 h, read-out: GI) was 16.7%.
